Measurements from PMC5308917 (Science translational medicine, 2017).
Values belong to the molecule of their own block, whether it stands above or below them. Where no end group is shown, it is not given here.

Experiments:
[1] = biological target: 5-carboxyfluorescein (5-FAM)-labeled AXT107; experiment: fluorescence polarisation
[2] = test system: VEGF-induced vascular leakage; experiment: VEGF-induced leakage in rabbit eyes; assay type: in vivo, rabbit (Dutch Belted)
How it was run: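 A single intravitreous dose of test compound (50 μg) or comparator (500 μg) was given in one eye, with vehicle in the fellow eye. VEGF (10 μg) was injected into both eyes on day 23, VFP done day 30, eyes rescanned without fluorescein day 43, VEGF (10 μg) reinjected both eyes day 53, VFP day 60. For VFP, 15 mg sodium fluorescein was given via ear vein. After 1 h, fluorescence was scanned retina-to-cornea, taking the AUC 5–7 mm in front of the retina.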

integrin αvβ3 = integrin αvβ3 (Homo sapiens, UniProt P05106+P06756); experiment: Fluorescence anisotropy, integrin αvβ3; assay type: binding
How it was run: (§1)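 FAM-labelled test compound (10 nM, dissolved in DMSO; final DMSO 0.0005%) mixed with 0–75 nM soluble recombinant heterodimeric integrin in 50 mM tris pH 7.5, 1 mM CaCl2, 1 mM MgCl2, 100 mM NaCl. Incubated on ice at least 30 min to reach equilibrium. Anisotropy read with vertically polarized excitation at 470 nm, detecting vertical and horizontal emission at 540 nm.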

[3] = Non-GLP safety studies after intravitreous injection; assay type: in vivo, rabbit; conditions: independent Clinical Research Organization
[4] = Fundus photography after intravitreous injection; assay type: in vivo, rabbit (Dutch Belted)
How it was run: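 Rabbits anaesthetized with IM ketamine (25 mg/kg) and xylazine (2.5 mg/kg), pupils dilated with 2.5% phenylephrine, conjunctiva cleaned with 5% povidone-iodine. Intravitreous injection of 50 μg test compound (or 500 μg comparator) in one eye and vehicle in the fellow eye. Fundus photographs taken 2 and 30 days after injection.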

integrin α5β1 = integrin α5β1 (Homo sapiens, UniProt P05556+P08648); experiment: Fluorescence anisotropy, integrin α5β1; assay type: binding
How it was run: as §1

VEGFR2 = experiment: Proteasomal inhibition by lactacystin and total VEGFR2; assay type: cell-based, human; conditions: 5 μM lactacystin with varying concentrations of AXT107

integrin αvβ3, sequence (P06756 31-992 limits assumed): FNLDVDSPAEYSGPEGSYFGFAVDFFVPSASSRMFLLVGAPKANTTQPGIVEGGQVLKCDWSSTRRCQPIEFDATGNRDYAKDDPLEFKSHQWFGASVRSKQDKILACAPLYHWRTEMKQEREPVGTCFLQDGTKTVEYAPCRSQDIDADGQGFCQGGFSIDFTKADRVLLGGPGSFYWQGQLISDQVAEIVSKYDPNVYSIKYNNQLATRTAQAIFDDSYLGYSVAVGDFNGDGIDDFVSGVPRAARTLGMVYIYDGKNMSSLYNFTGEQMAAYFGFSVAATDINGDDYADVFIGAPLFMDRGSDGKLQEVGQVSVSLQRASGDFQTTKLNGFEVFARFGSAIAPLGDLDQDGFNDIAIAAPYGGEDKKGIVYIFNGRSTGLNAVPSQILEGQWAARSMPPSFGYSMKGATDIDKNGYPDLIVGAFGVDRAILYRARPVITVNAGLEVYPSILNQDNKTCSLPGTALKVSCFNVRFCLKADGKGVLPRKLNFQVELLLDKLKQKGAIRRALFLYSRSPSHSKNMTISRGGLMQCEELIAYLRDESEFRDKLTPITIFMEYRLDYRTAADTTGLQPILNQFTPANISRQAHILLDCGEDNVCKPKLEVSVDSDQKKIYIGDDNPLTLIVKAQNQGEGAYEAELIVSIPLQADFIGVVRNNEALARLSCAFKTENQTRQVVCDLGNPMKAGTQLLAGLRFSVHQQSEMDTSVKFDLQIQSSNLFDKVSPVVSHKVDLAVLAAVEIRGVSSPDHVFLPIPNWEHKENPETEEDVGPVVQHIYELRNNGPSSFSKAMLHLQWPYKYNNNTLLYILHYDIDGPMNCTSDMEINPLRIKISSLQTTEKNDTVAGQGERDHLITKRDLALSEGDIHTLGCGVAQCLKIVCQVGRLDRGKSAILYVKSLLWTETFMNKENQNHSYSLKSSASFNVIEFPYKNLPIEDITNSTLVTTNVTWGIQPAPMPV
integrin αvβ3, sequence (P05106 27-718 limits assumed): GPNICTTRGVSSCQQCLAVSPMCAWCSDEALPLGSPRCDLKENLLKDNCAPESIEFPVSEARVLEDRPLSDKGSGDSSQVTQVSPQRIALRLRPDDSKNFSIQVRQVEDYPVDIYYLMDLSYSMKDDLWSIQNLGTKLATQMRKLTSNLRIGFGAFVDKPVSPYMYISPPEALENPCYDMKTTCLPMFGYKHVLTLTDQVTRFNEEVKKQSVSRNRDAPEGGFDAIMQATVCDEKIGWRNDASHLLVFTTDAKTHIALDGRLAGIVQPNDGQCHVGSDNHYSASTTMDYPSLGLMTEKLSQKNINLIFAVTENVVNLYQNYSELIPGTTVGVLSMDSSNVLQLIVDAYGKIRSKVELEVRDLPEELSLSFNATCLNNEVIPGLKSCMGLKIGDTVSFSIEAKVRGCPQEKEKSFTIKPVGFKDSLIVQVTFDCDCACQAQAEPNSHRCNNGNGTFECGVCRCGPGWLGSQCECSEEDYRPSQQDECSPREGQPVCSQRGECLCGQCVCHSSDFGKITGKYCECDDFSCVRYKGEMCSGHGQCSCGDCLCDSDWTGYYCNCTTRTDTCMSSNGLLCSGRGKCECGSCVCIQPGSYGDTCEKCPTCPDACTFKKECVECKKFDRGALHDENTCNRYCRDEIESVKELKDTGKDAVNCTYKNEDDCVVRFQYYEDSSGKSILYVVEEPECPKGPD
integrin α5β1, sequence (P08648 42-995 limits assumed): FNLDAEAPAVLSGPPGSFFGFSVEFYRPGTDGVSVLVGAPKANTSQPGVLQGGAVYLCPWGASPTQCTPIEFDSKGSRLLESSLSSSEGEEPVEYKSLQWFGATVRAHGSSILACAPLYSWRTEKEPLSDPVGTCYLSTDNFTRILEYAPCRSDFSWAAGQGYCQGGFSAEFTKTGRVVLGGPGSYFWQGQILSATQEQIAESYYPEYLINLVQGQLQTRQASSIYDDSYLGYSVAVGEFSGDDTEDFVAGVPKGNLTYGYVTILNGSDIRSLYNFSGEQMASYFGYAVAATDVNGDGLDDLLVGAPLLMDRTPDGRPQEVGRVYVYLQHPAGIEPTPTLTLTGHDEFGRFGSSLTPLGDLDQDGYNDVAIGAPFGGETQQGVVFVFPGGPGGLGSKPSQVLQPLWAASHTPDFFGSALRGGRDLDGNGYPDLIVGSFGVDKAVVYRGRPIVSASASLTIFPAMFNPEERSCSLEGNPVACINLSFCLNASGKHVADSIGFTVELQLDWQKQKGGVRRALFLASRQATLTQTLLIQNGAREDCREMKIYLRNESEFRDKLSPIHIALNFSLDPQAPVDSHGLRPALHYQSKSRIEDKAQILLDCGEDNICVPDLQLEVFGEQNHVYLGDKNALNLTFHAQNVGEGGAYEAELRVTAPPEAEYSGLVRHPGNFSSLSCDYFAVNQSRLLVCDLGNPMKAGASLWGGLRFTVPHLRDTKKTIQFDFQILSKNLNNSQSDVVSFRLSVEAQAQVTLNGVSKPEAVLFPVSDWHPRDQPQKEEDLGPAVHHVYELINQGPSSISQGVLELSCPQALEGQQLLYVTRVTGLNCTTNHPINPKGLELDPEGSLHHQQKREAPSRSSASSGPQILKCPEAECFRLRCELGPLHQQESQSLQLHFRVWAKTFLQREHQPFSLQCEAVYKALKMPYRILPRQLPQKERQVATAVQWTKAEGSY
integrin α5β1, sequence (P05556 21-728 limits assumed): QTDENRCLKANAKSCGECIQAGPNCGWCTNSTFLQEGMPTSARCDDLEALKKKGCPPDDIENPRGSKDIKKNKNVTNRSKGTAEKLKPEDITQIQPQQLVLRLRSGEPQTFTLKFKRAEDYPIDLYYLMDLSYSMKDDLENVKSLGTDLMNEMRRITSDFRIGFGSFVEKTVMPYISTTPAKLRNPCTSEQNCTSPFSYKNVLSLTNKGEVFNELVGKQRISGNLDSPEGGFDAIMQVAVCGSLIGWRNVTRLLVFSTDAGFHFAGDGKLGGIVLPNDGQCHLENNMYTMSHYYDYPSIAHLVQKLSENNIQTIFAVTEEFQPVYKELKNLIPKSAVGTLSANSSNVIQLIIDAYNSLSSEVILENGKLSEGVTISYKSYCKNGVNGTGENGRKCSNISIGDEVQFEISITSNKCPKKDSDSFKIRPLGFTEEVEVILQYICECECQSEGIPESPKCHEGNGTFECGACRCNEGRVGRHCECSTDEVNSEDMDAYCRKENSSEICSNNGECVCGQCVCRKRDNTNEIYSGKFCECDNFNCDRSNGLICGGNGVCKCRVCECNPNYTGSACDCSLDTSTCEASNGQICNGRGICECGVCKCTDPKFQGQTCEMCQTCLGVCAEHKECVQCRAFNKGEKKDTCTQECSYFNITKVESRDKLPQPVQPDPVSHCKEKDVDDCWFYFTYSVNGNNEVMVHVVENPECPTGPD

Kd [1]: 1.29 nM
Molecule: soluble, recombinant αvβ3 heterodimeric integrin (from UniProt P06756 31-1048; P05106 27-718) (complex)

Molecule: aflibercept: a VEGF-neutralizing protein, which is standard care for patients with NVAMD
fluorescein in the mid-vitreous, day 60 (representative VFP scans) ([2]; 50 μg of AXT107 or 500 μg of aflibercept, VEGF rechallenge (10 μg) on day 53): higher levels | leakage remaining at 60 days ([2]; 50 μg of AXT107 versus 500 μg of aflibercept, P < 0.05): 100% | leakage vs fellow eye controls, day 60 (in words) ([2]; 500 μg of aflibercept, VEGF rechallenge (10 μg) on day 53, VFP day 60): not significantly reduced

Kd [1]: 2.21 nM
Molecule: soluble, recombinant α5β1 heterodimeric integrin (from UniProt P08648 42-1049; P05556 21-728) (complex)

Molecule: LRRFSTAPFAFIDINDVINF [AXT107]
Kd (integrin αvβ3): 1.29 nM | intraocular pressure [3]: no increase in intraocular pressure | ocular media in the visual axis [3]: no degradation of the ocular media in the visual axis | retinal toxicity [3]: no retinal toxicity | gel-like depot in inferior vitreous, persistence ([4]; 50 μg intravitreous, 30 days after injection): still present in the same location 30 days after injection | dissipation of gel-like depot ([4]; after intraocular injection, inferior vitreous): slowly dissipates over months | Kd (integrin α5β1): 2.21 nM

Molecule: CC(=O)N[C@@H](CSC(=O)[C@]1([C@@H](O)C(C)C)NC(=O)[C@H](C)[C@@H]1O)C(=O)O [lactacystin]
AXT107-induced degradation of VEGFR2 (VEGFR2): reduced AXT107-induced degradation of VEGFR2
